Published values of several laboratories.
Each line is one published result; the experiments were not run side by side.
Target: Dual specificity tyrosine-phosphorylation-regulated kinase 1A (DYRK1A, Homo sapiens, UniProt Q13627)

SMILES	test	conditions	measurement	result
O=C(O)c1ccc2c(c1)nc(Nc1ccc(F)c(Cl)c1)c1ncncc12	enzyme activity, inhibitor, radiometric	1 µM	remaining activity	1%
CCC1(CC)NC(=O)c2c(c3ccc(Cl)c(Cl)c3n2C)C1C#N (stereo not drawn)	thermal stability, DSF	10 µM	ΔTm	0.7 °C
Cn1cnc(Br)c1C1=CN(c2ncnc3[nH]cnc23)CCS1	enzyme activity, inhibitor, radiometric	2 µM	inhibition	99.2%
O=C(O)c1ccc2c(c1)nc(Nc1ccccc1)c1ccncc12	enzyme activity, inhibitor, radiometric	1 µM	remaining activity	6%
N#CCCc1ccc2c(c1)-c1[nH]c3ccc([N+](=O)[O-])cc3c1CC(=O)N2	cell-free assay	0.5 µM	remaining signal	85.9%
O=C(O)c1ccc2c(c1)nc(Nc1ccc(Cl)cc1)c1ccncc12	enzyme activity, inhibitor, radiometric	1 µM	remaining activity	2%
CN([C@@H]1CCc2c(CC(=O)O)c3cc(S(C)(=O)=O)ccc3n2C1)S(=O)(=O)c1ccc(F)cc1	cell-free assay, competition with immobilised ligand	1 µM	remaining binding	81%
Cc1cc(NC(=O)c2cccc3cc(-c4cccc5[nH]nc(N)c45)ccc23)ccc1F	enzyme activity, inhibitor	0.1 µM	activity vs control	110%
COc1cc(Nc2c(C#N)cnc3cc(OCCCN4CCN(C)CC4)c(OC)cc23)c(Cl)cc1Cl	cell-free assay	0.5 µM	remaining signal	99.4%
O=C(O)c1cc(-c2ccc(C3CCNCC3)cc2)c2ccc(-c3ccc(C(F)(F)F)cc3)cc2c1	cell-free assay, competition with immobilised ligand	1 µM	remaining binding	100%
O=C(O)c1ccc2c(c1)nc(NCCc1cccc(Cl)c1)c1ccncc12	enzyme activity, inhibitor, radiometric	1 µM	remaining activity	17%
CCN1/C(=C/C(C)=O)Sc2ccc(OC)cc21	cell-free assay	0.5 µM	remaining signal	28.9%
Cc1ccc(C(=O)Nc2ccc(CN3CCN(C)CC3)c(C(F)(F)F)c2)cc1C#Cc1cnc2cccnn12	cell-free assay	23.5 nM	remaining signal	81%
Cn1c2c(c3ccc(Cl)c(Cl)c31)C(C#N)C(C)(C)NC2=O (stereo not drawn)	thermal stability, DSF	10 µM	ΔTm	3.2 °C
Cc1cc(-n2nc(Cc3cc(F)cc(C(F)(F)F)c3)nc2C)ccc1C(N)=O	cell-free assay, competition with immobilised ligand	1 µM	remaining binding	92%
O=C(O)c1ccc2c(c1)nc(Nc1cccc(F)c1)c1ncncc12	enzyme activity, inhibitor, radiometric	1 µM	remaining activity	1%
CC(=O)N1CCC(c2ccc(C(=O)NC(=N)N)cc2C(F)(F)F)CC1	cell-free assay, competition with immobilised ligand	1 µM	remaining binding	74%
CN(C)C1CCN(CC#Cc2nn(C3CCCC3)c3nc(NCc4ccccc4)ncc23)C1 (stereo not drawn)	enzyme activity, inhibitor, FRET	10 µM	inhibition	2%
COc1cc2ncnc(Nc3ccc(Oc4ccccc4)cc3C)c2cc1OC	enzyme activity, inhibitor	1 µM	inhibition	-1%
O=C(O)c1ccc2c(c1)nc(NCCc1cccc(F)c1)c1ncncc12	enzyme activity, inhibitor, radiometric	1 µM	remaining activity	18%
Cn1c2c(c3ccc(Cl)c(Cl)c31)C(C#N)C1(CCNCC1)NC2=O (racemic)	thermal stability, DSF	10 µM	ΔTm	2.5 °C
C[C@@H]1CN(c2cc(-c3nn(C)c4ccc(OC5(C)CC5)cc34)ncn2)C[C@H](C)O1	cell-free assay, competition with immobilised ligand	1 µM	remaining binding	81%
CC/C(=N\NC(=O)NCc1cccc(O)c1)c1ccc(O)c(C)c1O	enzyme activity, inhibitor	0.1 µM	inhibition	-4.7%
CCN(CC)CCNC(=O)c1c(C)[nH]c(/C=C2\C(=O)Nc3ccc(F)cc32)c1C	cell-free assay	0.5 µM	remaining signal	56.9%
O=C(N1CCS(=O)(=O)CC1)N1C[C@H](c2ccc(OC(F)(F)F)cc2)C[C@H](c2nc(C3CC3)no2)C1	cell-free assay, competition with immobilised ligand	1 µM	remaining binding	100%
N#Cc1cccc(Nc2nc3cc(C(=O)O)ccc3c3cncnc23)c1	enzyme activity, inhibitor, radiometric	1 µM	remaining activity	3%
O=C(Nc1cccnn1)N1CC(C/C=C/c2cncc(Oc3ccc(C(F)(F)F)cn3)n2)C1	cell-free assay, competition with immobilised ligand	1 µM	remaining binding	75%
CC1(C)NC(=O)c2[nH]c3c(Cl)c(Cl)ccc3c2C1C#N (stereo not drawn)	thermal stability, DSF	10 µM	ΔTm	2.6 °C
O=C(O)c1ccc2c(c1)nc(NCCc1cccc(F)c1)c1ccncc12	enzyme activity, inhibitor, radiometric	1 µM	remaining activity	8%
Cc1c[nH]c2nccc(Oc3c(F)cc(Nc4cc(Cl)nc(N)n4)cc3F)c12	cell-free assay, competition with immobilised ligand	0.1 µM	remaining binding	88%
